In PubChem BioAssay AID2520 (Sanford-Burnham Center for Chemical Genomics, 2010):
Hit rate of the full screen: of about 330,000 compounds, about 350 (0.11%) were called active.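 How the source made its calls: active means activation more than six SD over the plate average, tested at 20 µM; inactive means the rest.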 The list comes from a sample in which actives are over-represented; it also holds similar structures and randomly drawn compounds.

The molecules below were run against Apelin receptor (Homo sapiens) (UniProt P35414) (assay: APJ activation via beta-arrestin recruitment – CHO-K1 cells, PathHunter beta-arrestin, luminescence, primary screen (AID 2520;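 further: 0% = DMSO alone and 100% = apelin-13 at 10 nM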)). Conditions: at 20 µM, active compounds read high, 0% DMSO wells, 100% apelin.
Summary of the method: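 Assay system: CHO-K1 APJ beta-arrestin complementation cell line / Compound: single test compound dose, 20 µM final, 1% DMSO / Times: overnight seeding, 90 min compound at 25 °C, 1 h detection / Technique: beta-gal luminescence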

Sequence of Apelin receptor (Homo sapiens) (P35414 whole entry, looked up): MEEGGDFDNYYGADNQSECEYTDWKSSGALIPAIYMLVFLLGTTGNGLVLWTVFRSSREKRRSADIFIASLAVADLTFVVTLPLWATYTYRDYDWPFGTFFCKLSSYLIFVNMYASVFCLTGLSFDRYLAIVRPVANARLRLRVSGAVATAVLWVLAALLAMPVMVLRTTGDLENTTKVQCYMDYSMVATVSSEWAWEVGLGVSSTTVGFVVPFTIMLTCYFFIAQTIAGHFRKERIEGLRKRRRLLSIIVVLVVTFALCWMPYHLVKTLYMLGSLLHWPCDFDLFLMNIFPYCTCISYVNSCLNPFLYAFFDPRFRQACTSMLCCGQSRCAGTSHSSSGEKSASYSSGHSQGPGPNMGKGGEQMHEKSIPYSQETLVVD

SMILES | activation
CC(NC(=O)c1ccc(Cl)cc1)C(=O)N1CCCCC1 (stereo not given) | 0.246% (inactive)
O=C(Nc1ccc(F)c([N+](=O)[O-])c1)C1CC(=O)N(Cc2ccccc2)C1 (stereo not given) | -2.4% (inactive)
COc1ccccc1NC(=O)C1=C(C)Nc2nc3ccccc3n2C1c1cccs1 (stereo not given) | -1.44% (inactive)
CCOC(CNC(=O)C(=O)NCC(c1ccco1)N1CCN(c2ccc(OC)cc2)CC1)OCC (stereo not given) | -4.81% (inactive)
CN1CCN(c2ncc3c(n2)CC(c2ccccc2F)CC3=O)CC1 (stereo not given) | -2.83% (inactive)
Cc1ccccc1NC(=O)CSc1nc2ccc(Nc3nc(N4CCOCC4)nc(N4CCOCC4)n3)cc2s1 | 8.35% (inactive)
O=C(CSc1nc(Nc2ccccc2)nc(N2CCOCC2)n1)Nc1cc(Cl)ccc1O | 40.8% (active)
Cc1noc(C)c1C(=O)NCC1COc2ccccc2O1 (stereo not given) | -2.37% (inactive)
COc1cccc(N(CC(=O)NC2CCCC2)C(=O)Cn2nnc(-c3ccc(C)o3)n2)c1 | 2.12% (inactive)
CC(=O)Nc1ccc(Sc2ccccc2C(=O)N2CCCC2)cn1 | -0.519% (inactive)
Cc1ccnc(SCCn2c(N(C)Cc3ccccc3)nc3c2c(=O)n(C)c(=O)n3C)n1 | -0.694% (inactive)
CC1=C/C(=N\OS(=O)(=O)c2ccccc2)C=CC1=O | 40.6% (active)
O=C(c1ccccc1)N1CCN(C(=O)c2cc3nc(-c4ccccc4)cc(C(F)(F)F)n3n2)CC1 | -0.488% (inactive)
O=C(O)c1cccc2c1C(=O)N(C1CCCCC1)C2 | -1.33% (inactive)
CC(=O)c1ccccc1OCc1ccc(C(=O)c2ccccc2)cc1 | -3.74% (inactive)
CN1C(=O)c2ccccc2C(C(=O)NCCCN2CCCC2)C1c1c[nH]c2ccccc12 (stereo not given) | -1.97% (inactive)
CC(=O)NCC(=O)N1CCC(n2nccc2NC(=O)CCCc2ccccc2)CC1 | -2.51% (inactive)
COc1ccccc1Oc1ccc(N2CC(C(=O)OCC(=O)c3ccc(F)cc3)CC2=O)cc1 (stereo not given) | -2.79% (inactive)
COc1cc(NC(=O)COC(=O)c2cc(S(=O)(=O)N3CCOCC3)ccc2F)cc(OC)c1 | -0.441% (inactive)
CC1CN(C(=O)CCC(=O)NCCCN2CCC(Cc3ccccc3)CC2)c2cc(Cl)ccc2O1 (stereo not given) | -4.59% (inactive)
O=[N+]([O-])c1cc(Cl)cc(/C=N/NC(=S)Nc2cc(S(=O)(=O)N3CCOCC3)ccc2Cl)c1O | -5.98% (inactive)
CCn1c(-c2cccnc2Cl)nc2cc(C)c(C)cc21 | -1.12% (inactive)

SMILES | activation
COCC(=O)Nc1cc(C(=O)OC)cc(C(=O)OC)c1 | -0.719% (inactive)
O=S(=O)(/C=C/c1ccccc1)N1CCNCC1 | -1.77% (inactive)
O=Cc1c(NCCc2cccc(F)c2)c2ccccc2[nH]c1=O | -3.46% (inactive)
O=S(=O)(N1CCCCC1)N1CCNCC1 | 2.29% (inactive)
Cc1ccccc1-n1nnc2c(=O)oc3ccccc3c21 | 10.2% (active)
CN(c1ccccc1)S(=O)(=O)c1ccc(Cl)c(C(=O)OCC(=O)N2CCOCC2)c1 | -4.02% (inactive)
CN(CCC1CCOCC1)Cc1cn[nH]c1-c1ccc(-c2ccccc2)cc1 | -3.69% (inactive)
Cc1cc(C)nc(SCc2nnc(SCC(=O)Nc3ncc(C)s3)n2Cc2ccco2)n1 | -3.79% (inactive)
CN(C)c1ccc(C(CC(=O)O)C(=O)O)cc1 (stereo not given) | -1.37% (inactive)
CC(=O)N1c2ccc(S(=O)(=O)N3CCCC(C(=O)Nc4cccc(Cl)c4)C3)cc2CC1C (stereo not given) | -0.333% (inactive)
CCN1CCN(C(C(=O)NC2CCCC2)c2cc3c(cc2[N+](=O)[O-])OCO3)CC1 (stereo not given) | 9.21% (inactive)
Cc1ccc(NC(=O)CN(C)C(=O)c2cccc(S(=O)(=O)N3CCCC3)c2)cc1 | -1.65% (inactive)
COc1ccc(CNS(=O)(=O)c2cc(-c3cc(C)no3)ccc2C(C)C)cc1 | 0.556% (inactive)
Cc1ccc(-n2nc(N)c3c(=O)oc(N(C)C)nc32)cc1 | -1.59% (inactive)
CC1=NN(C(=O)CCc2ccccc2O)C(O)(C(F)(F)F)C1 (stereo not given) | -2.46% (inactive)
CN(C)S(=O)(=O)c1ccc(N/C=C(\[N+](=O)[O-])S(=O)(=O)c2ccccc2)cc1 | -4.82% (inactive)
Cc1c(Cl)c([N+](=O)[O-])nn1Cc1ccc(C(=O)N/N=C\c2cc(Cl)ccc2O)o1 | 1.67% (inactive)
CN1CCC(=O)N([C@H](CO)Cc2ccccc2)CC1 | -1.16% (inactive)
COc1ccc(NC(=O)CC(NC(C)c2ccccc2)C(=O)O)cc1 (stereo not given) | -1.25% (inactive)
COc1ccccc1N(CC(=O)NC1CCCC1)C(=O)C1(C)CC(=O)N=C2C=CC(C)=CN21 (stereo not given) | -0.286% (inactive)
COc1ccc(C)cc1NC(=O)CSc1nnc2ccc(-c3ccccn3)nn12 | 1.64% (inactive)
CC(=O)N1CCCc2cc(S(=O)(=O)N3CCCC(C(=O)N4CCN(c5cccc(Cl)c5)CC4)C3)ccc21 (stereo not given) | 19.6% (active)

SMILES | activation
CCN1CN(Cc2ccccc2)CNC1=S | -0.233% (inactive)
O=S(=O)([N-]c1nc2ccccc2nc1-[n+]1ccc(Cc2ccccc2)cc1)c1ccc(Br)s1 | 3.3% (inactive)
CCOc1ccc(CN2CCN(Cc3ccon3)CC2CCO)cc1 (stereo not given) | -0.588% (inactive)
CSCCC(C(=O)NC1=NCCS1)N1C(=O)c2ccccc2C1=O (stereo not given) | 0.0635% (inactive)
Cc1ccc(NS(=O)(=O)c2c(C)[nH]c(C)c2C(=O)N2CCCCC2)c(C)c1 | -0.00146% (inactive)
CN1CCN(S(=O)(=O)c2ccc(Nc3ccc(F)cc3)nc2)CC1 | 7.91% (inactive)
CCc1ccc(CN2C(=O)c3ccccc3C2C(=O)NCC2CCCO2)cc1 (stereo not given) | 1.09% (inactive)
C=CCOc1ccc(C2/C(=C(\O)c3c(C)[nH]c(C(=O)OC)c3C)C(=O)C(=O)N2CCN(C)C)cc1 (stereo not given) | -0.14% (inactive)
COC(=O)C1C(=O)CC(C)(O)C(C(=O)OC)C1c1ccc2c(c1)OCO2 (stereo not given) | 2.74% (inactive)
CC(C(=O)Nc1ccc(F)c(F)c1F)N1CCCCCC1 (stereo not given) | -3.77% (inactive)
O=[N+]([O-])c1ccccc1N/N=C1\CCc2ccccc21 | -0.52% (inactive)
CN(C)/C=C(\C#N)C(=O)c1cccnc1Oc1cccc(F)c1 | -4.09% (inactive)
O=C(O)C1CCCN1S(=O)(=O)c1ccc(Br)cc1 (stereo not given) | -2.7% (inactive)
CC[C@@]1(C(=O)OC)N[C@H](CN(C)C(C)=O)[C@@H]2C(=O)N(C)C(=O)[C@@H]21 | -1.38% (inactive)
Cn1ccnc1-c1nnn(-c2ccc(F)cc2)n1 | -4.89% (inactive)
COCCn1nnnc1CN1CCC(NC(=O)Nc2cccc(OC)c2)CC1 | -0.645% (inactive)
CCCCN(CC)C(=O)CN(C)S(=O)(=O)c1cccc2nsnc12 | -2.83% (inactive)
O=C1CCC(=O)N1c1ccc(NCCc2ccccc2F)c([N+](=O)[O-])c1 | -3.51% (inactive)
Brc1ccc(CN2CC[C@H]3C=CCc4cccc(c43)C2)cc1 | -1.27% (inactive)
COc1ccc(C/C(N)=N/OC(=O)c2ccco2)cc1OC | 6.23% (inactive)
CCCc1nc(N2CCN(C)CC2)c2sc(=S)n(-c3ccccc3)c2n1 | -2.45% (inactive)
